# Screening data deposited in PubChem BioAssay by several laboratories.
# TNAP inh noacc – blocks human TNAP activity with no phosphate acceptor present. AID 1012. inhibition, % at 20 µM. P05186. purified TNAP, CDP-star luminescence, 30 min. 0.26% of 200,000 active;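 active = tissue-nonspecific alkaline phosphatase inhibition above about 50% at 20 µM in the single-dose screen, limit read from the data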;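 also: 0% = DMSO negative control and 100% = EDTA positive control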
# Target sequence (P05186 whole entry, looked up): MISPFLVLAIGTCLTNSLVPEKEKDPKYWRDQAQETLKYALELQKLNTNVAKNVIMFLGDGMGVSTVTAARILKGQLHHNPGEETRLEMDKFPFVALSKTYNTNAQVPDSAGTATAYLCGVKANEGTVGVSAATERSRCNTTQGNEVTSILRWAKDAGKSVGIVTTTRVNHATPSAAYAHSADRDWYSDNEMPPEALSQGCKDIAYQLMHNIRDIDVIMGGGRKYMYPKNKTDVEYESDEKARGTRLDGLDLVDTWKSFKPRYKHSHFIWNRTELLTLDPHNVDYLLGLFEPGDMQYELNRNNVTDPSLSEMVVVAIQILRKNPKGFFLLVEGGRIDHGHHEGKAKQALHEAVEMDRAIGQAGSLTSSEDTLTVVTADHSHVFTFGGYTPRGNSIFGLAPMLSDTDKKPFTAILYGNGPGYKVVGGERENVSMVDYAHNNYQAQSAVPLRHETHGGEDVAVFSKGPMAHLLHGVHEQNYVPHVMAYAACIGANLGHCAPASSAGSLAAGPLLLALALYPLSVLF
# Arbovirus anti – arbovirus infection inhibition. arbovirus infection cell-based antiviral screen. inhibition, % at 10 µM. 0.37% of 200,000 active. AID 1251; in the data active = inhibition above about 30%
# WT yeast gro inh – growth inhibition of WT yeast, mitochondrial fusion screen | AID 1362 | mitochondrial fusion phenotypic screen, WT strain | inhibition, % at 10 µM | 2.1% of 190,000 active; in the data active = inhibition above about 58%; tested in S. cerevisiae
# TNAP inh hiacc – TNAP (human) inhibition, high acceptor; purified TNAP, CDP-star luminescence, 1 M DEA; inhibition, % at 20 µM; 0.03% of 200,000 active; AID 1135;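 active = over 50% inhibition of tissue-nonspecific alkaline phosphatase at 20 µM in the single-dose screen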;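 also: plate controls were DMSO wells for no effect and EDTA-quenched wells as full inhibition for full effect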
# TNAP act hi DEA – increases human TNAP activity under high phosphate acceptor concentration; P05186; purified TNAP, CDP-star luminescence, 1 M DEA, 30 min; stronger effect = higher value; 0 = EDTA background, 1 = DMSO-only activity; activation factor at 20 µM; 200,000 tested, under 10 active;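 active = activation factor at least 2 at 20 µM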
#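 Control set: EDTA negative control, DMSO positive control / Assay system: human TNAP / Quantity: TNAP 1/800 final / Evaluation: TNAP activation factor scaled between EDTA and DMSO control wells / Measured by: luminescent substrate turnover signal / Compound dosing: one dose, 20 µM / Times: 30 min enzyme reaction at room temperature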
# * hit, by the source's call; i = inactive; x = no result shown. In the library only some 2.6% were active in any assay of this set; here they are far more common.
SMILES,TNAP inh noacc,Arbovirus anti,WT yeast gro inh,TNAP inh hiacc,TNAP act hi DEA
Cc1ccc(NC(=S)N(Cc2ccco2)C2CCN(C(C)C)CC2)cc1,-21,4,10,3,1
COc1cccc(/C=C/C(=O)OCC(=O)NCc2ccco2)c1,-6,1,-17,-2,1
COc1ccc(CNC(=O)C/C(C)=N/NC(=O)COc2ccccc2)cc1,-9,4,-3,-7,1.1
N#C/C(=C\Nc1ccccc1O)c1nc2ccccc2o1,-158,-36,63*,7,0.9
CC1CCN(c2ncnc3c2cnn3Cc2ccc(Cl)cc2)CC1,-12,0,63*,-8,1.1
COCCNC(=O)c1cccc(Nc2nc(-c3ccccc3)c3cc(Cl)ccc3n2)c1,-2,-24,61*,2,1
CCOc1ccc(Nc2nc(N3CCCCC3)nc(N3CCCCC3)n2)cc1,6,3,61*,-4,1
Cc1cccc(OCCCC(=O)Nc2ccc3c(c2)OCO3)c1,-19,-17,74*,-10,1.1
OCC1CCCN1C(=S)Nc1ccccc1 (stereo not given),-10,2,-31,-2,1
O=C(NCc1nc2ccccc2[nH]1)c1cccc(S(=O)(=O)N2CCCC2)c1,-17,6,3,-5,1.1
O=[N+]([O-])c1ccccc1/C=C/C=N/n1c(-c2ccccc2)n[nH]c1=S,17,11,61*,1,1
CCOC(=O)c1cnc(-n2nc(C)cc2C)nc1NC1CCCCC1,-3,-33,82*,-2,1
CCOC(=O)CC(=O)CSc1nc(C)cc(-c2cccnc2)c1C#N,-16,6,1,-6,1.1
O=C(COc1ccc(Cl)cc1)NCCSCc1cccc(Cl)c1,-12,25,79*,-8,1.1
Cc1ccccc1-c1ncc(CN2CCC(CO)(CCCc3ccccc3)CC2)cn1,11,-10,87*,3,1
Cc1ccc(CNCC(O)(c2ccccc2)c2ccc(Cl)cc2)cc1 (stereo not given),-5,-20,69*,-3,1
CCCCCCCCCCCC(=O)c1c(O)cccc1O,-3,-27,95*,-1,1
CCCCCNc1nc2ccccc2nc1NS(=O)(=O)c1cccs1,-10,32*,20,-4,1
COc1ccc(NC(=S)NC(NC(=O)c2ccc(Cl)cc2Cl)C(Cl)(Cl)Cl)c([N+](=O)[O-])c1 (stereo not given),4,-17,68*,-11,1.1
O=C1CC(c2cccc(Cl)c2)CC(O)=C1C=Nc1cccc(Cl)c1 (stereo not given),1,-36,81*,-4,1
Nc1ccc(N2CCCCC2)cc1N1CCCCC1,-4,-15,72*,-1,1
Cc1ccc(C(=O)c2cc3ccccc3o2)cc1,-7,-7,5,-2,1
Cc1ccc(-c2nnc(Nc3ccc4c(c3)OCO4)c3ccccc23)cc1S(=O)(=O)NC(C)C,-20,-22,-3,-3,1
CCn1cc(C(=O)N2CCCC2)c(=O)c2cc(S(=O)(=O)N3CCOCC3)ccc21,-11,-1,14,2,1
Clc1cccc(N2CCN(Cc3nc(-c4ccccc4)no3)CC2)c1,-18,33*,57,-2,1
SMILES,TNAP inh noacc,Arbovirus anti,WT yeast gro inh,TNAP inh hiacc,TNAP act hi DEA
Cc1ccccc1CN1CCN(CC(=O)NCc2ccc3c(c2)OCO3)C1=O,-3,-2,-22,0,1
O=C(CSCC(=O)N1CCCCC1)Nc1nc(-c2ccc(Cl)s2)cs1,-9,-11,72*,-5,1.1
Cc1ccc(S(=O)(=O)N2CCN(Cc3ccccc3C(F)(F)F)CC2)cc1,-12,8,2,-4,1
Nc1ccc(Cc2ccc(N)c(O)c2)cc1O,57*,6,4,21,0.8
Cc1ccc(Cn2ncc3c(N4CCN(c5ccc(C)cc5)CC4)ncnc32)cc1,-8,6,2,-6,1.1
Cc1cc(N2CCCCC2)n2ncc(-c3ccccc3)c2n1,-9,10,21,-6,1.1
CC1CCN(CCCNC(=O)c2ccc(Cn3c(=S)[nH]c4ccc(Br)cc4c3=O)cc2)CC1,-11,-32,0,1,1
CCC(CC)NCc1ccc2c(c1)c1ccccc1n2CC,-8,-30,48,-7,1.1
O=C(NCc1ccccn1)NC12CC3CC(CC(C3)C1)C2,-8,14,-5,1,1
Cc1cc(C)n2nc(NCc3cccc(Br)c3)nc2n1,-10,-18,10,-6,1.1
COc1ccccc1OCC(=O)N(Cc1nc(-c2ccccc2)no1)C1CCCCC1,-8,-26,61*,-7,1.1
OCC1CCCCN1C(=S)Nc1cccc(Cl)c1 (stereo not given),-11,0,13,-7,1.1
COC(=O)/C=C/c1sc2nc(C)cc(C)c2c1N=CN(C)C,0,45*,-5,-6,1.1
CC(C)(C)c1ccc(S(=O)(=O)Nc2ccc(Cc3ccncc3)cc2)cc1,-5,12,59*,3,1
CCCCCC(=O)NNC(=S)NC(=O)c1ccc([N+](=O)[O-])cc1,-65,9,62*,0,1
COc1cc(NC(=O)Nc2ccc3c(c2)OCO3)cc(OC)c1OC,-8,-5,-12,-3,1
NC(=S)Nc1cccc2[nH]ccc12,-6,14,-8,-2,1
NS(=O)(=O)c1ccc(N=Nc2c(O)ccc3ccccc23)cc1,6,-10,-7,12,0.9
c1ccc2c(c1)CCN(c1nc3cc4c(cc3s1)OCCO4)C2,7,11,-3,7,0.9
Cc1ccc(C(C)C)c(Oc2nnnn2-c2ccccc2)c1,-5,-2,66*,-3,1
CC1CN(CCCCOc2ccc(F)cc2)CC(C)O1 (stereo not given),3,1,15,-6,1.1
Cc1cccc(OCCCC(=O)Nc2ccc(N3CCCCC3)cc2)c1C,-12,7,61*,-6,1.1
Cc1sc(NC(=O)c2ccco2)c(C(c2cccnc2)N2CCN(CCO)CC2)c1C (stereo not given),-3,-2,-7,-2,1
Nc1cc(=O)[nH]c(SCC(=O)Nc2ccccc2Sc2ccccc2)n1,-6,12,-3,-6,1.1
CC(C)=C1C2CCC1C1C(=O)N(c3nc(-c4ccccc4)c(C)s3)C(=O)C21 (stereo not given),5,16,59*,9,0.9
CCOC(=O)N1CCN(S(=O)(=O)c2ccc(C)cc2)C1c1ccc(OC)cc1 (stereo not given),-12,13,85*,-2,1
Cc1ccc(C)c(NC(=O)C(Sc2nc3ccc(C)cc3[nH]2)c2ccccc2)c1 (stereo not given),-19,-15,35,-8,1.1
